Measured values from ChEMBL document CHEMBL2331415, “Tubulin inhibitors from an endophytic fungus isolated from Cedrus deodara” (2013).
Calls of active or inactive are those of the source. The calls are words filed in the database; no cut-off is given here.

Legend:
PC-3 [1] = test: Cytotoxicity against human PC3 cells at 1 uM after 48 hrs by sulforhodamine B assay; type: functional
Outline: (§1)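 Cells kept in RPMI-1640 with 10% FCS and 1% penicillin-G at 37 °C under 5% CO2. Seeded at 8000–14 000 cells/100 μL and exposed for 48 h. Fixed with ice-cold TCA for 1 h at 4 °C, then water-washed and stained with 0.4% SRB for 0.5 h at room temperature. Unbound dye removed with 1% acetic acid; bound dye dissolved in 10 mM Tris (pH 10.05) and read at 540 nm.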

HL-60 [2] = test: Induction of apoptosis in human HL60 cells assessed as condensation and fragmentation of nuclei at 50 uM after 30 hrs by DAPI staining based inverted fluorescence microscopy; type: functional, cell-based
Outline: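 HL-60 seeded at 2 × 10^5 cells/mL in medium with 10% FCS and treated for 30 h at 37 °C, added from DMSO stock; controls got DMSO vehicle only. Air-dried smears fixed in methanol at −20 °C for 20 min, stained with DAPI 1 μg/mL in PBS for 20 min at room temperature in the dark, mounted in glycerol–PBS (1:1) and viewed by inverted fluorescence microscopy (40×).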

PC-3 [3] = test: Cytotoxicity against human PC3 cells at 50 uM after 48 hrs by sulforhodamine B assay; type: functional; outline: as §1
Tubulin (Homo sapiens) [4] = target: T1, Tubulin (Homo sapiens) (UniProt P68371+Q9H4B7+P0DPH7+P68366+Q13509+Q71U36+P04350+Q3ZCM7+P07437+P68363+Q9BQE3+Q6PEY2+Q13885+Q9BVA1+Q9BUF5); test: Inhibition of tubulin in human THP1 cells assessed as disruption and loss of microtubule organization at 50 uM after 48 hrs by immunofluorescence microscopic analysis; type: cell-based; settings: THP-1
Outline: (§2)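 THP-1 seeded at 1 × 10^5 cells/well on coverslips and allowed to adhere for 24 h before treatment. Fixed in 4% paraformaldehyde for 10 min, permeabilized with 0.5% Triton-X for 5 min and blocked with 10% goat serum. Probed with anti-α-tubulin (1:100, 1 h) then Alexa Fluor 488 secondary (1:500, 1 h), counterstained with DAPI 1 μg/mL and imaged by confocal microscopy. Three separate experiments.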

HL-60 [5] = test: Induction of apoptosis in human HL60 cells assessed as condensation, smoothening of the cell surface, blebbing of plasma membrane and formation of apoptotic bodies at 50 uM after 30 hrs by scanning electron microscopy; type: functional, cell-based
HCT-116 [6] = test: Cytotoxicity against human HCT116 cells at 50 uM after 48 hrs by sulforhodamine B assay; type: functional; outline: as §1
HL-60 [7] = test: Induction of apoptosis in human HL60 cells assessed as condensation, smoothening of the cell surface, blebbing of plasma membrane at 30 uM after 30 hrs by scanning electron microscopy; type: functional, cell-based
SK-HEP1 = test: Cytotoxicity against human SKHEP1 cells at 50 uM after 48 hrs by sulforhodamine B assay; type: functional; outline: as §1
THP-1 [8] = test: Cytotoxicity against human THP1 cells at 50 uM after 48 hrs by sulforhodamine B assay; type: functional; outline: as §1
A549 [9] = test: Cytotoxicity against human A549 cells at 50 uM after 48 hrs by sulforhodamine B assay; type: functional; outline: as §1
Tubulin (Homo sapiens) [10] = target: T1, Tubulin (Homo sapiens); test: Stabilization of tubulin polymerization in human THP1 cells at 1 uM after 24 hrs by immunofluorescence microscopic analysis; type: cell-based; settings: THP-1; outline: as §2
THP-1 [11] = test: Cytotoxicity against human THP1 cells at 1 uM after 48 hrs by sulforhodamine B assay; type: functional; outline: as §1
A549 [12] = test: Cytotoxicity against human A549 cells at 1 uM after 48 hrs by sulforhodamine B assay; type: functional; outline: as §1
HCT-116 [13] = test: Cytotoxicity against human HCT116 cells at 1 uM after 48 hrs by sulforhodamine B assay; type: functional; outline: as §1
HCT-116 [14] = test: Cytotoxicity against human HCT116 cells at 20 uM after 48 hrs by sulforhodamine B assay; type: functional
Outline: (§3)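 Cells grown in RPMI-1640 with 10% FCS and 1% penicillin-G at 37 °C, 5% CO2. Seeded at 8000–14 000 cells/100 μL and exposed for 48 h. Fixed with ice-cold TCA for 1 h at 4 °C, stained with 0.4% SRB for 0.5 h at room temperature, washed with 1% acetic acid, bound dye solubilised in 10 mM Tris pH 10.05, read at 540 nm.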

THP-1 [15] = test: Cytotoxicity against human THP1 cells at 20 uM after 48 hrs by sulforhodamine B assay; type: functional; outline: as §3
A549 [16] = test: Cytotoxicity against human A549 cells at 20 uM after 48 hrs by sulforhodamine B assay; type: functional; outline: as §3

`CO[C@@]12[C@H](COC(N)=O)C3=C(C(=O)C(C)=C(N)C3=O)N1C[C@@H]1N[C@@H]12` [MITOMYCIN] was tested, and the Activity (PC-3 [1]) was 59%.
With `C[C@@H]1C[C@H]2CC(=O)C[C@H](C2)O1` the Activity (HL-60 [2]) was “Active”, the Activity (PC-3 [3]) was 23% and the microtubule disruption (Tubulin (Homo sapiens) [4]) was “Active”. For the same compound, the Activity (HL-60 [5]) was “Active”, the Activity (HCT-116 [6]) was 59% and the Activity (HL-60 [7]) was “Active”. It also gave an Activity (SK-HEP1) of 26%, an Activity (THP-1 [8]) of 0% and an Activity (A549 [9]) of 71%.
In the case of `CC(=O)O[C@H]1C(=O)[C@@]2(C)[C@H]([C@H](OC(=O)c3ccccc3)[C@]3(O)C[C@H](OC(=O)[C@H](O)[C@@H](NC(=O)c4ccccc4)c4ccccc4)C(C)=C1C3(C)C)[C@]1(OC(C)=O)CO[C@@H]1C[C@@H]2O` [PACLITAXEL], the Activity (Tubulin (Homo sapiens) [10]) is reported as “Active”, the Activity (THP-1 [11]) is reported as 71% and the Activity (A549 [12]) is reported as 82%. The Activity (HCT-116 [13]) was 72%.
`C[C@H]1C[C@H]2CCCC(O)=C2C(=O)O1` was tested, and the Activity (HL-60 [2]) was “Active”, the Activity (PC-3 [3]) was 23% and the microtubule disruption (Tubulin (Homo sapiens) [4]) was “Active”. The Activity (HL-60 [5]) was “Active”, the Activity (HCT-116 [6]) was 44% and the Activity (HL-60 [7]) was “Active”. The Activity (SK-HEP1) was 23%, the Activity (THP-1 [8]) was 54% and the Activity (A549 [9]) was 15%.
For `C[C@H]1C[C@H]2CC[C@H](O)C(O)=C2C(=O)O1`, the Activity (HL-60 [2]) was “Active”, the Activity (PC-3 [3]) was 34% and the microtubule disruption (Tubulin (Homo sapiens) [4]) was “Active”. For the same compound, the Activity (HL-60 [5]) was “Active”, the Activity (HCT-116 [6]) was 35% and the Activity (HL-60 [7]) was “Active”. It also gave an Activity (SK-HEP1) of 3%, an Activity (THP-1 [8]) of 40% and an Activity (A549 [9]) of 35%.
For `CC1=C[C@H](O)[C@@H]2O[C@@H]2C1=O`, the Activity (HL-60 [2]) was “Active”, the Activity (PC-3 [3]) was 22% and the microtubule disruption (Tubulin (Homo sapiens) [4]) was “Active”. For the same compound, the Activity (HL-60 [5]) was “Active”, the Activity (HCT-116 [6]) was 56% and the Activity (HL-60 [7]) was “Active”. The Activity (SK-HEP1) was 100%, the Activity (THP-1 [8]) was 50% and the Activity (A549 [9]) was 98%.
Work on `O=c1[nH]cc(F)c(=O)[nH]1` [FLUOROURACIL] yielded an Activity (HCT-116 [14]) of 55%, an Activity (THP-1 [15]) of 84% and an Activity (A549 [16]) of 22%.
